# In ChEMBL document CHEMBL1806454, “8-Aryl- and alkyloxycaffeine analogues as inhibitors of monoamine oxidase” (Eur J Med Chem, 2011):
# Assays:
# Homo sapiens = species on record: Homo sapiens; assay: Selectivity index, ratio of Ki for recombinant human MAOB to Ki for recombinant human MAOA
# Summary of the method: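 Recombinant human MAO-A and MAO-B in insect-cell microsomes (0.0075 mg/mL), kynuramine 45 µM (A) or 30 µM (B), inhibitor 0–100 µM, 9 concentrations, DMSO 4% final, K-phosphate 100 mM pH 7.4 isotonic with KCl, 37 °C 20 min. NaOH stop, 4-hydroxyquinoline fluorescence (ex 310/em 400 nm). Duplicate IC50 fits converted to Ki; SI = Ki(MAO-B)/Ki(MAO-A).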
# [1] = target: T1, Amine oxidase [flavin-containing] B (Homo sapiens, UniProt P27338); assay: Inhibition of recombinant human MAOB expressed in baculovirus infected insect cell microsomes using kynuramine as substrate assessed as formation of 4-hydroxyquinoline after 20 mins by fluorescence spectrophotometry; parameters: species or system Microsome
# T1 sequence (P27338 whole entry): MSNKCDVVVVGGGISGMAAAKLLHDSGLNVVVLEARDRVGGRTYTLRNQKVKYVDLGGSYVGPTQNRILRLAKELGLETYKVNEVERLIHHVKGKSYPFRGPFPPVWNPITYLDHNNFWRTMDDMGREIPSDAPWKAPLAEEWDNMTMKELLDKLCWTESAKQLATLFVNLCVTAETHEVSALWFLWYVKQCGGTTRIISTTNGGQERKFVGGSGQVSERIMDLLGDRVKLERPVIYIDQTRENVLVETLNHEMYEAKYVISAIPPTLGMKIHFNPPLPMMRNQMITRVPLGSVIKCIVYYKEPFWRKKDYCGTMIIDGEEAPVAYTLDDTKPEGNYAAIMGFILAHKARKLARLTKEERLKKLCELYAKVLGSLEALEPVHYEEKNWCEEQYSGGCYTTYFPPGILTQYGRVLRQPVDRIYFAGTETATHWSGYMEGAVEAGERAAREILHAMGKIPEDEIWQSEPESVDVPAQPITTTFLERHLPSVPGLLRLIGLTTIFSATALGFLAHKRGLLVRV
# [2] = target: T2, Amine oxidase [flavin-containing] A (Homo sapiens, UniProt P21397); assay: Inhibition of recombinant human MAOA expressed in baculovirus infected insect cell microsomes using kynuramine as substrate assessed as formation of 4-hydroxyquinoline after 20 mins by fluorescence spectrophotometry; parameters: species or system Microsome
# T2 sequence (P21397 whole entry): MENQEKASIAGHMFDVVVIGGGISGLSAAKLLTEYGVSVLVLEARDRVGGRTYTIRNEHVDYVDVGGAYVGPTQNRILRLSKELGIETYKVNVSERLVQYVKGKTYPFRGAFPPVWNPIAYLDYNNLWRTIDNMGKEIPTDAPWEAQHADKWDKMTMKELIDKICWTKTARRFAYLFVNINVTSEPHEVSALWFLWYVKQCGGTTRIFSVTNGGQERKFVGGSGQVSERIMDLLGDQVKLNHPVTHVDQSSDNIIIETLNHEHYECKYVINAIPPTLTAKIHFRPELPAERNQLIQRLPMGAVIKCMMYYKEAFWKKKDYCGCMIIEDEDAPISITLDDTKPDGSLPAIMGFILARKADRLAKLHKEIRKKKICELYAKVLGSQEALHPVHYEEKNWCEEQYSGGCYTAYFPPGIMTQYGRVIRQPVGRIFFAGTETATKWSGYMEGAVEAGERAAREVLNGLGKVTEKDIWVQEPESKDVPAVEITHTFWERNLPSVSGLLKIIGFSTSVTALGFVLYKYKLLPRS
# [3] = target: T1, Amine oxidase [flavin-containing] B; assay: Ratio of 8-benzyloxycaffeine IC50 to compound IC50 for recombinant human MAOB expressed in baculovirus infected insect cell microsomes; parameters: species or system Microsome
# [4] = target: T1, Amine oxidase [flavin-containing] B; assay: Competitive inhibition of human recombinant MAOB expressed in baculovirus infected insect cell microsomes using kynuramine as substrate assessed as 4-hydroxyquinoline formation per min per mg protein by Lineweaver-Burk plot analysis; parameters: species or system Microsome
# [5] = target: T2, Amine oxidase [flavin-containing] A; assay: Competitive inhibition of human recombinant MAOA expressed in baculovirus infected insect cell microsomes using kynuramine as substrate assessed as 4-hydroxyquinoline formation per min per mg protein by Lineweaver-Burk plot analysis; parameters: species or system Microsome
Structure (SMILES),Ratio Ki (Homo sapiens),IC50 [1] [µM],Ki [1] [µM],IC50 [2] [µM],Ki [2] [µM],Ratio IC50 [3],Ki [4] [µM],Ki [5] [µM]
Cn1c(=O)c2c(nc(OCCCc3ccccc3)n2C)n(C)c1=O,0.019,0.615,0.45,69.3,24.3,–,–,–
Cn1c(=O)c2c(nc(OCCc3ccccc3)n2C)n(C)c1=O,0.39,2.94,2.16,15.9,5.57,–,–,–
Cn1c(=O)c2c(nc(OCCOc3ccccc3)n2C)n(C)c1=O,0.0036,0.383,0.28,20.4,77.1,–,–,–
Cn1c(=O)c2c(nc(OCCOc3ccc(Cl)cc3)n2C)n(C)c1=O,–,–,–,–,0.64,–,–,–
Cn1c(=O)c2c(nc(OCC3CCCCC3)n2C)n(C)c1=O,0.16,1.36,1,18.4,6.45,–,–,–
CC(C)CCOc1nc2c(c(=O)n(C)c(=O)n2C)n1C,1.08,14.1,10.3,27.3,9.57,–,–,–
Cn1c(=O)c2c(nc(OCCOCc3ccccc3)n2C)n(C)c1=O,0.047,3.77,2.76,168,58.7,–,–,–
Cn1c(=O)c2c(nc(Oc3ccccc3)n2C)n(C)c1=O,0.3,10.7,7.84,75.2,26.3,–,–,–
Cn1c(=O)c2c(nc(OCc3ccc(Br)cc3)n2C)n(C)c1=O,0.099,0.062,0.045,1.3,0.46,27,–,–
CC(C)CCCCOc1nc2c(c(=O)n(C)c(=O)n2C)n1C,0.053,0.381,0.28,15.2,5.31,–,–,–
Cn1c(=O)c2c(nc(OCc3ccc(Cl)cc3)n2C)n(C)c1=O,0.1,0.065,0.048,1.34,0.47,27,–,–
Cn1c(=O)c2c(nc(OCC3CC=CCC3)n2C)n(C)c1=O (stereo not given),0.45,2.99,2.19,13.8,4.81,–,–,–
Cn1c(=O)c2c(nc(OCCOc3ccc(Br)cc3)n2C)n(C)c1=O,0.207,0.166,0.12,1.65,0.58,–,0.088,1.18
Cn1c(=O)c2c(nc(OCC3CCCC3)n2C)n(C)c1=O,1.46,15.9,11.6,22.8,7.98,–,–,–
